In article PMC3372638 (Journal of Molecular Biology, 2012):
Positions count from the first letter of the chain named. Each block holds one molecule with its values, some of them ahead of it.

Experiments:
[1] = molecular target: T1, HsP5CDH (Homo sapiens, UniProt P30038, S352A); experiment: isothermal titration calorimetry; type: binding
T1 sequence (P30038 18-563 S352A): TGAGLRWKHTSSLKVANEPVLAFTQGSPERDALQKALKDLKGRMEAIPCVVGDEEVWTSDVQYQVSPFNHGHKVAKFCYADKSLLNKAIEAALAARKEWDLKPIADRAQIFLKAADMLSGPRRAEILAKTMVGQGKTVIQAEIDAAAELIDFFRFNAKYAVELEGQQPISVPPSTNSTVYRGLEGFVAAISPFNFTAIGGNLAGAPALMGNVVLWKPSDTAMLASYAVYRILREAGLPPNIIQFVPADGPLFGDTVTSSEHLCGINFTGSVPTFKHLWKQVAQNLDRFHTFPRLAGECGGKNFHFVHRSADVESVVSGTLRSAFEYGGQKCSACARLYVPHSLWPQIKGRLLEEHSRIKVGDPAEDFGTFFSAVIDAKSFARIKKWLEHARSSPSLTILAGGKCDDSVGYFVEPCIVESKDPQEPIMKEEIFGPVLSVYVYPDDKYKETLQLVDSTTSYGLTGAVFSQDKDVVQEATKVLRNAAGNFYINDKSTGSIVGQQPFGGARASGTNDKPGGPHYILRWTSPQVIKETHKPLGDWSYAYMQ
Outline: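 Site-directed S352A mutant of His-tagged human P5CDH was expressed in E. coli BL21(DE3)pLysS and purified by Ni2+-affinity and anion exchange. It was dialysed into 50 mM Tris, 50 mM NaCl, 0.5 mM THP, 0.5 mM EDTA, 5 % glycerol, pH 8.0, with NAD+ in the dialysate and pH-matched. Titrated at 25 °C: 20 μl injections at 240-s intervals, 250 rpm, 4 μl pre-injection discarded. Fitted to a single-site binding model.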

[2] = molecular target: T2, HsP5CDH (Homo sapiens, UniProt P30038); experiment: isothermal titration calorimetry; type: binding
T2 sequence (P30038 18-563): T1 sequence (P30038 18-563 S352A) with A335S
Outline: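 His-tagged human P5CDH was expressed in E. coli BL21(DE3)pLysS and purified by Ni2+-affinity then anion exchange. It was dialysed into 50 mM Tris, 50 mM NaCl, 0.5 mM THP, 0.5 mM EDTA, 5 % glycerol, pH 8.0, with NAD+ dissolved in the dialysate and pH-matched. Run at 25 °C: 20 μl NAD+ injections every 240 s, 250 rpm, 4 μl pre-injection discarded. Three titrations (30, 34, 47 μM protein) were fitted globally to a single-site model.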

[3] = molecular target: the molecule itself; experiment: AUC
[4] = molecular target: the molecule itself; experiment: crystal structure

Kd [1]: 10 µM
Kd [2]: 15 µM
Molecule: NC(=O)c1ccc[n+]([C@@H]2O[C@H](COP(=O)(O)OP(=O)(O)OC[C@H]3O[C@@H](n4cnc5c(N)ncnc54)[C@H](O)[C@@H]3O)[C@@H](O)[C@H]2O)c1 [NAD^+]

B1: human Δ1-pyrroline-5-carboxylate dehydrogenase (enzyme, UniProt P30038-1 18-563, looked up)
chain: T1 sequence (P30038 18-563 S352A) with A335S
stoichiometry N [3]: 2

B2: human Δ1-pyrroline-5-carboxylate dehydrogenase with Ser352 mutated to Ala (enzyme, UniProt P30038-1 18-563, looked up)
chain: T1 sequence (P30038 18-563 S352A)
binding result [4]: binds

B3: human Δ1-pyrroline-5-carboxylate dehydrogenase with Ser352 mutated to Leu (enzyme, UniProt P30038-1 18-563, looked up)
chain: T1 sequence (P30038 18-563 S352A) with A335L
binding result [4]: binds
